Test results taken from ChEMBL document CHEMBL2424622, “Development of amino-pyrimidine inhibitors of c-Jun N-terminal kinase (JNK): kinase profiling guided optimization of a 1,2,3-benzotriazole lead” (Bioorg Med Chem Lett, 2013).

Tests used:
[1] = molecular target: Receptor-type tyrosine-protein kinase FLT3 (Homo sapiens) (UniProt P36888); experiment: Competitive binding affinity to FLT3 (unknown origin) at 10 uM in presence of ATP relative to control
In short: (§1)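 In vitro ATP-site competition binding assay, part of profiling against a diverse panel of 128 kinases. Each compound was tested at a single concentration of 10 µM. Kinome selectivity was summarized as S15 selectivity scores.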

[2] = molecular target: Tyrosine-protein kinase Fes/Fps (Homo sapiens) (UniProt P07332); experiment: Competitive binding affinity to FES (unknown origin) at 10 uM in presence of ATP relative to control; in short: as §1
[3] = molecular target: T1, Ephrin type-A receptor 8 (Homo sapiens) (UniProt P29322); experiment: Competitive binding affinity to EPHA8 (unknown origin) at 10 uM in presence of ATP relative to control; in short: as §1
T1 sequence (whole entry): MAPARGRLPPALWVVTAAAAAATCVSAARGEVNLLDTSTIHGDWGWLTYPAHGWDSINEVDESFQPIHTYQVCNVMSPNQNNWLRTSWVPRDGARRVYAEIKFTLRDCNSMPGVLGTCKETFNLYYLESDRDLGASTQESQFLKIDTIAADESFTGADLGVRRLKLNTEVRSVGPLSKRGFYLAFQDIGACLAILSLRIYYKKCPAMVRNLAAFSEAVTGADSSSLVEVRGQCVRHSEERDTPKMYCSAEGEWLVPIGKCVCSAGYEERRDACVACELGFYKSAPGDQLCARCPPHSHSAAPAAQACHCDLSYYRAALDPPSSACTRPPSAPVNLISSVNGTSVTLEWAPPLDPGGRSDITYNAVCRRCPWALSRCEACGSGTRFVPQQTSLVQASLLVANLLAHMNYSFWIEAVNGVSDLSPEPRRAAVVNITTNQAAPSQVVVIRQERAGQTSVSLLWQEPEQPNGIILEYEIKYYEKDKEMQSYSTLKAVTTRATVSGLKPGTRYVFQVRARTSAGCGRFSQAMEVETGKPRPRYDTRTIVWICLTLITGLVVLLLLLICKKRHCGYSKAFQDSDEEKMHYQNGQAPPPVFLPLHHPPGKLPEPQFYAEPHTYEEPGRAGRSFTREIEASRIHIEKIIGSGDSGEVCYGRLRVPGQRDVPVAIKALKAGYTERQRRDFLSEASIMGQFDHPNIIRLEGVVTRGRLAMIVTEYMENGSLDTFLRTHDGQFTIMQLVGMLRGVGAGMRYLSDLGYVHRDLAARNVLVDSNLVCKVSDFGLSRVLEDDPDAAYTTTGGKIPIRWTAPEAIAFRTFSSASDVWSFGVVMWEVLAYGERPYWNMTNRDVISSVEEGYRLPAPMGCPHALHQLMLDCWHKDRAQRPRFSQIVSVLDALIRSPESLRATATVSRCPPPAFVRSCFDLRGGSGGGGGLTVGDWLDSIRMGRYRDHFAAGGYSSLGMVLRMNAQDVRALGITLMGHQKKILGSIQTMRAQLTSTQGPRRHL

[4] = molecular target: Calcium/calmodulin-dependent protein kinase type II subunit delta (Homo sapiens) (UniProt Q13557); experiment: Competitive binding affinity to CAMK2D (unknown origin) at 10 uM in presence of ATP relative to control
[5] = molecular target: High affinity nerve growth factor receptor (Homo sapiens) (UniProt P04629); experiment: Competitive binding affinity to TRKA (unknown origin) at 10 uM in presence of ATP relative to control
In short: (§2)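 In vitro ATP-site competition binding assay across a diverse panel of 128 kinases, with compound tested at a single concentration. Kinase selectivity scores (S15) were calculated from the panel profiles.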

[6] = molecular target: Ribosomal protein S6 kinase alpha-5 (Homo sapiens) (UniProt O75582); experiment: Competitive binding affinity to RPS6KA5 kinase domain 1 (unknown origin) at 10 uM in presence of ATP relative to control; in short: as §2
[7] = molecular target: RAF proto-oncogene serine/threonine-protein kinase (Homo sapiens) (UniProt P04049); experiment: Competitive binding affinity to RAF1 (unknown origin) at 10 uM in presence of ATP relative to control; in short: as §2
[8] = molecular target: Protein-tyrosine kinase 2-beta (Homo sapiens) (UniProt Q14289); experiment: Competitive binding affinity to PTK2B (unknown origin) at 10 uM in presence of ATP relative to control; in short: as §2
[9] = molecular target: T2, 3-phosphoinositide-dependent protein kinase 1 (Homo sapiens) (UniProt O15530); experiment: Competitive binding affinity to PDPK1 (unknown origin) at 10 uM in presence of ATP relative to control; in short: as §2
T2 sequence (whole entry): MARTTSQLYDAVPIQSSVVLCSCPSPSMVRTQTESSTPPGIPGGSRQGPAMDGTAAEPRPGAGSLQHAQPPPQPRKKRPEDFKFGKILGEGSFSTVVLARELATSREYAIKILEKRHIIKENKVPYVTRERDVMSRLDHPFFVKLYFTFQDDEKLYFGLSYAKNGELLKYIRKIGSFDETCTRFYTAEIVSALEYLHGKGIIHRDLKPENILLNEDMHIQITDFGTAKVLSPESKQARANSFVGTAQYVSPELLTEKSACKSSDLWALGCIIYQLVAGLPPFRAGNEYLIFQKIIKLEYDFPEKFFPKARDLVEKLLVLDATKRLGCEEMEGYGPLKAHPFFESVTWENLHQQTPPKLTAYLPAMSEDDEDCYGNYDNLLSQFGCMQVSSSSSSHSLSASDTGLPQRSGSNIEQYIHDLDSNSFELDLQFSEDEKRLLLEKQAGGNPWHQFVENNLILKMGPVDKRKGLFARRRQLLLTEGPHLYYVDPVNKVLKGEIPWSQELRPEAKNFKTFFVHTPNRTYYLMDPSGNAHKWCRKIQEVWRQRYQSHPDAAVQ

[10] = molecular target: Serine/threonine-protein kinase PAK 5 (Homo sapiens) (UniProt Q9P286); experiment: Competitive binding affinity to PAK7/PAK5 (unknown origin) at 10 uM in presence of ATP relative to control; in short: as §2
[11] = molecular target: Serine/threonine-protein kinase PAK 3 (Homo sapiens) (UniProt O75914); experiment: Competitive binding affinity to PAK3 (unknown origin) at 10 uM in presence of ATP relative to control; in short: as §2
[12] = molecular target: Myosin light chain kinase 2, skeletal/cardiac muscle (Homo sapiens) (UniProt Q9H1R3); experiment: Competitive binding affinity to MYLK2 (unknown origin) at 10 uM in presence of ATP relative to control; in short: as §2
Myosin light chain kinase 2, skeletal/cardiac muscle (Homo sapiens), sequence (Q9H1R3 whole entry): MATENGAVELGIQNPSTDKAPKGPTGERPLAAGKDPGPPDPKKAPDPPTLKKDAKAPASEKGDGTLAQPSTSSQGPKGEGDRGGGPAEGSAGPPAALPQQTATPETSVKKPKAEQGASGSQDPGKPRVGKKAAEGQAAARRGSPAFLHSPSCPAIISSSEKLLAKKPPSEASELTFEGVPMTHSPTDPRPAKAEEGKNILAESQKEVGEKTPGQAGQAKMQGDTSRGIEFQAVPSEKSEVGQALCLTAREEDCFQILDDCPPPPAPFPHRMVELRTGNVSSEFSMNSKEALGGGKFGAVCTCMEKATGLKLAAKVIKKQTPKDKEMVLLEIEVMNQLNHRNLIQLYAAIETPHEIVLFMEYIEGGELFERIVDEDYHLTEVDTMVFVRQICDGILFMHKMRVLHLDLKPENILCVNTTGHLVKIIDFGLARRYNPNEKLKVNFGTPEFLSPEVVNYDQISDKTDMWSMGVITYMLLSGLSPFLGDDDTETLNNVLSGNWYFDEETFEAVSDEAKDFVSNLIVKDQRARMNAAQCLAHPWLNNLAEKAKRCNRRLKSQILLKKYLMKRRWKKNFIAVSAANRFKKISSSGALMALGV

Protein-tyrosine kinase 2-beta (Homo sapiens), sequence (Q14289 whole entry, looked up): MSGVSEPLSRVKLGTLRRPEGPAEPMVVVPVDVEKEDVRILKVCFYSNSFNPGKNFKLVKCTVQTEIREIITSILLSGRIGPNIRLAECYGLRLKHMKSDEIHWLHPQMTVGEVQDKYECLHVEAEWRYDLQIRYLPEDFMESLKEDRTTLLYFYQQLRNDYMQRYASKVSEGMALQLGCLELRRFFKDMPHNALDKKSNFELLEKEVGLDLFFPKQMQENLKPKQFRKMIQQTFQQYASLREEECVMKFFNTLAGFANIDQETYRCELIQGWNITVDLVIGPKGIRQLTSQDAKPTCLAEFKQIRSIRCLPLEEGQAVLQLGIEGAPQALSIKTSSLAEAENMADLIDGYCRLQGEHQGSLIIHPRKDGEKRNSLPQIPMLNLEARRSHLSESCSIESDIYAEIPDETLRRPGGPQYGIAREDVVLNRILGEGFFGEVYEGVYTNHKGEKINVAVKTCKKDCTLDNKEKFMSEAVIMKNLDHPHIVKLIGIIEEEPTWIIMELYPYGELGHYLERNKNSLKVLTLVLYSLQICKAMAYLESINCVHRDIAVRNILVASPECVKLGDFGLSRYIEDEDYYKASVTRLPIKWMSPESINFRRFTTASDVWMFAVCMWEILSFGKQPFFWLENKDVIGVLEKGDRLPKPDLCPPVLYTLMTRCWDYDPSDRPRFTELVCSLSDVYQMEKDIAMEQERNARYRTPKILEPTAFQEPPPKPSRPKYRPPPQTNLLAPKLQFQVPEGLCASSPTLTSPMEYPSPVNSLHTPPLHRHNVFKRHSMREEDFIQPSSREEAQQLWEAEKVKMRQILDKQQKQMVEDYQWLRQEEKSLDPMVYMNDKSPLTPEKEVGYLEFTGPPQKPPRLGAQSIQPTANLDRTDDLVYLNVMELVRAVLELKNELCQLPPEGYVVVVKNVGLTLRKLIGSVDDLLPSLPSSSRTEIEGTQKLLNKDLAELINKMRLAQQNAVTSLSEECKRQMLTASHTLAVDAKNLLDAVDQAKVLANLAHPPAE
Serine/threonine-protein kinase PAK 3 (Homo sapiens), sequence (O75914 whole entry, looked up): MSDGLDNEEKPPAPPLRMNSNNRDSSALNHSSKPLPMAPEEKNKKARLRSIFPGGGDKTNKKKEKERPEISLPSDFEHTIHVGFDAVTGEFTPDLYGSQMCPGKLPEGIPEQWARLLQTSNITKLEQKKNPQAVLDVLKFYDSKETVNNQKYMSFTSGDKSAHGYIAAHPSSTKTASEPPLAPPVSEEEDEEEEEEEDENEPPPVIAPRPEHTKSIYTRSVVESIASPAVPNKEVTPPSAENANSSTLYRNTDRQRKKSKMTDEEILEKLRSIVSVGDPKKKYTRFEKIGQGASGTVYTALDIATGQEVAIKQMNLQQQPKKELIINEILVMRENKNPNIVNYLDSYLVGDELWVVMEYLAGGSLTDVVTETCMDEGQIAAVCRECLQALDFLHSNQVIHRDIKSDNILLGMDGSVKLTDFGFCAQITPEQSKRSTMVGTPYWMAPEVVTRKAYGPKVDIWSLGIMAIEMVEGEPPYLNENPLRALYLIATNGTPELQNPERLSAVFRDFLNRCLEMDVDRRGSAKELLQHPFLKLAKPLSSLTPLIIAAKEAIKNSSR
Tyrosine-protein kinase Fes/Fps (Homo sapiens), sequence (P07332 whole entry): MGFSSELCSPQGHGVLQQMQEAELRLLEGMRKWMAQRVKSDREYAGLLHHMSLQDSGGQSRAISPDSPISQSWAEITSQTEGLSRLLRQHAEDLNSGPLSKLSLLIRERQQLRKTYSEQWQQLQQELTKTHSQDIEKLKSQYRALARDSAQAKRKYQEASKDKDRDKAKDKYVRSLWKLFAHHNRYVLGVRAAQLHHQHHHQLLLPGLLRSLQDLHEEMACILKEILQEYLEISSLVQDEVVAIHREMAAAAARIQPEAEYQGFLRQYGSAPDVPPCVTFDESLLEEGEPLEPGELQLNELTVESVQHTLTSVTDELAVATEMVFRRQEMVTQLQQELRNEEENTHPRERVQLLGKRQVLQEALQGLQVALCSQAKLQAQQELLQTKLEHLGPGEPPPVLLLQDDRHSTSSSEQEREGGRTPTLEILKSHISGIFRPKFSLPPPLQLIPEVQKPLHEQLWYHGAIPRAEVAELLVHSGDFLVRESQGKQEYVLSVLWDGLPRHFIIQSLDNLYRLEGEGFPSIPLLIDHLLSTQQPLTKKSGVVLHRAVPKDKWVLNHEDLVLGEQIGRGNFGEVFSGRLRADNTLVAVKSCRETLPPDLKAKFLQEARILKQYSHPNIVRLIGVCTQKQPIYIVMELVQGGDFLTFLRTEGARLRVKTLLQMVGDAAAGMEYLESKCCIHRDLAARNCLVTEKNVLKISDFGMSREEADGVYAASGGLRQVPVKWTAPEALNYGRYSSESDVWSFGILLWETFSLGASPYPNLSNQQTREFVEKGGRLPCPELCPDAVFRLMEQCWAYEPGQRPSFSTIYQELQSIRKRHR
Calcium/calmodulin-dependent protein kinase type II subunit delta (Homo sapiens), sequence (Q13557 whole entry): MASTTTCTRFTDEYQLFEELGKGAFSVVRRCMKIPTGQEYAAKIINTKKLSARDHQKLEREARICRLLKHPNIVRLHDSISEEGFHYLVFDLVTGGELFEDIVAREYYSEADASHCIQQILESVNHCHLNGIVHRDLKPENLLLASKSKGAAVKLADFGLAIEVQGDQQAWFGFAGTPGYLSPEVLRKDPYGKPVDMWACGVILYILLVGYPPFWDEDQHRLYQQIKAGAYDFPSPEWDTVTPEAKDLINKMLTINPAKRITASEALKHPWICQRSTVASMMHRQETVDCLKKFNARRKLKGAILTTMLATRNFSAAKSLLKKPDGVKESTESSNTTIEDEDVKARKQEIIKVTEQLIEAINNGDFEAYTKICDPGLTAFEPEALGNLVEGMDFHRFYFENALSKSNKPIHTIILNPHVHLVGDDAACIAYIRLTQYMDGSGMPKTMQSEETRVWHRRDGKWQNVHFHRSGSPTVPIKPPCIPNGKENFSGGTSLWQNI
High affinity nerve growth factor receptor (Homo sapiens), sequence (P04629 33-796 limits assumed): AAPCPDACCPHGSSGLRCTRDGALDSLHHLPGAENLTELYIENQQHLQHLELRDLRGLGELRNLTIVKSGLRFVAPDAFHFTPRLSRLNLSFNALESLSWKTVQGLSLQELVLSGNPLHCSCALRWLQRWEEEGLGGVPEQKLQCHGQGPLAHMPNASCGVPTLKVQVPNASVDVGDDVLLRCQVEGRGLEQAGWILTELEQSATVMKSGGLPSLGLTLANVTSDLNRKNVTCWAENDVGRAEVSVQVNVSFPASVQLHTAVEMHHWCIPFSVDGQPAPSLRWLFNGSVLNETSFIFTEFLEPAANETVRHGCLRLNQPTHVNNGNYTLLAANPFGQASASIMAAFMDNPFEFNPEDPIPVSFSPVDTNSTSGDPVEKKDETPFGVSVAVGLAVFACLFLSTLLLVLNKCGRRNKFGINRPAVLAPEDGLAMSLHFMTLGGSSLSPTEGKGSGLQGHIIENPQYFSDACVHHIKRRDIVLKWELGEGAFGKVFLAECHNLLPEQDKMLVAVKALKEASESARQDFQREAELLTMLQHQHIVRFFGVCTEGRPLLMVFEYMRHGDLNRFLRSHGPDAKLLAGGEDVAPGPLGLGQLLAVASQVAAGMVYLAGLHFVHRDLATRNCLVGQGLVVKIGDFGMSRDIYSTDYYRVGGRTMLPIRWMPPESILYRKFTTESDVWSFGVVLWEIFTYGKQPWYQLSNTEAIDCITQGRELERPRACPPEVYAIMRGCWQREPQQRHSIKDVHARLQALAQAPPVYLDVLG
Ribosomal protein S6 kinase alpha-5 (Homo sapiens), sequence (O75582 whole entry, looked up, the tested form may be a part): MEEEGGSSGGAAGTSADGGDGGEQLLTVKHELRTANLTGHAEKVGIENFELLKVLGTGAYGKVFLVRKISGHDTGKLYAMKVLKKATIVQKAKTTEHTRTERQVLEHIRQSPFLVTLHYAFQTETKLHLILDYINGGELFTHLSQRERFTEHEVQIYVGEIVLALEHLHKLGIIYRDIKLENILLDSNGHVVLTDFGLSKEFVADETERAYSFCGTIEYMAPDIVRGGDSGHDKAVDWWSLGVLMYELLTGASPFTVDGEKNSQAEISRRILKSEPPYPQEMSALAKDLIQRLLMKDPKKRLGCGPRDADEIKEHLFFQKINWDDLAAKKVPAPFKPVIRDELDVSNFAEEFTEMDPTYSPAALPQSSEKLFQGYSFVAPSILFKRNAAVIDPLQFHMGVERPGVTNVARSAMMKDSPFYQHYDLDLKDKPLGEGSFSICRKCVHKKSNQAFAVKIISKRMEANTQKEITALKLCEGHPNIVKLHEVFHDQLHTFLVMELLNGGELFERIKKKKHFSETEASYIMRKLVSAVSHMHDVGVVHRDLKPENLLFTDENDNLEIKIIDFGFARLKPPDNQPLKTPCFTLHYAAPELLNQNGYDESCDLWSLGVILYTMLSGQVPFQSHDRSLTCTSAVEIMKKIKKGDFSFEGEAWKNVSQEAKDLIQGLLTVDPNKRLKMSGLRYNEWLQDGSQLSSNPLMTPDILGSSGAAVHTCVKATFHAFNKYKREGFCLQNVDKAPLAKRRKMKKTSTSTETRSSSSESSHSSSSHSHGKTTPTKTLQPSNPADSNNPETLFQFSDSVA

Row | Compound | inhibition [1] | inhibition [2] | inhibition [3] | inhibition [4] | inhibition [5] | inhibition [6] | inhibition [7] | inhibition [8] | inhibition [9] | inhibition [10] | inhibition [11] | inhibition [12]
1 | O=C([C@H]1CC[C@H](Nc2nccc(-n3nnc4ccccc43)n2)CC1)N1CCOCC1 | < 50% | < 50% | < 50% | < 50% | < 50% | < 50% | < 50% | < 50% | < 50% | < 50% | < 50% | < 50%
2 | O[C@H]1CC[C@H](Nc2nccc(-c3n[nH]c4ccccc34)n2)CC1 | < 50% | < 50% | < 50% | 91% | 99% | < 50% | < 50% | 77% | 97% | 86% | 99% | 84%

Further lines, results first:

Row | inhibition [1] | inhibition [2] | inhibition [3] | inhibition [4] | inhibition [5] | inhibition [6] | inhibition [7] | inhibition [8] | inhibition [9] | inhibition [10] | inhibition [11] | inhibition [12] | Compound
3 | 95% | < 50% | < 50% | 93% | < 50% | < 50% | < 50% | < 50% | < 50% | < 50% | 75% | < 50% | O[C@H]1CC[C@H](Nc2nccc(-n3ncc4ccccc43)n2)CC1
4 | 85% | < 50% | < 50% | 85% | < 50% | < 50% | < 50% | < 50% | < 50% | < 50% | < 50% | < 50% | O[C@H]1CC[C@H](Nc2nccc(-n3ccc4ccccc43)n2)CC1
5 | 92% | < 50% | < 50% | 83% | < 50% | 70% | < 50% | < 50% | < 50% | < 50% | 90% | 73% | N[C@H]1CC[C@H](Nc2nccc(-n3nnc4ccccc43)n2)CC1
6 | 88% | < 50% | < 50% | 74% | < 50% | < 50% | < 50% | < 50% | < 50% | < 50% | 76% | < 50% | O[C@H]1CC[C@H](Nc2nccc(-n3nnc4ccccc43)n2)CC1
